Test results from ChEMBL document CHEMBL3627606, “Development of Novel, CNS Penetrant Positive Allosteric Modulators for the Metabotropic Glutamate Receptor Subtype 1 (mGlu1), Based on an N-(3-Chloro-4-(1,3-dioxoisoindolin-2-yl)phenyl)-3-methylfuran-2-carboxamide Scaffold, That Potentiate Wild Type and Mutant mGlu1 Receptors Found in …” (J Med Chem, 2015).

Tests used:
Mus musculus [1] = experiment: Toxicity in C57BL/6 mouse assessed as seizure activity at 1 or 3 mg/kg, ip administered as single dose measured after 5 mins; conditions: in vivo
Mus musculus [2] = experiment: Toxicity in C57BL/6 mouse assessed as seizure activity at 1 mg/kg, ip administered as single dose measured after 5 mins; format: organism-based; conditions: in vivo
How it was run: (§1)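 Male C57Bl/6 mice (25−30 g) dosed ip in 10% Tween 80 at 10 mL/kg: the mGlu5 ago-PAM at 1 or 3 mg/kg, the mGlu1 PAMs at 100 mg/kg. Behaviour was monitored continuously for 3 h and scored on a modified Racine scale (0−5).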

Plasma [3] = experiment: Drug metabolism in human plasma assessed as 4-chloro-2-(2-chloro-4-(3-methylfuran-2-carboxamido)phenylcarbamoyl)benzoic acid level at 10 uM after 4 hrs by mass spectrometry; format: ADME, cell-free
Plasma [4] = experiment: Metabolic stability in rat plasma; format: ADME, cell-free
[5] = Drug concentration in Sprague-Dawley rat brain at 0.2 mg/kg, iv after 0.25 hrs by LC-MS/MS analysis; conditions: read-out: Drug uptake
[6] = Half life in Sprague-Dawley rat at 0.2 mg/kg, iv by LC-MS/MS analysis; conditions: in vivo
[7] = target: T1, Metabotropic glutamate receptor 4 (Homo sapiens, UniProt Q14833); experiment: Positive allosteric modulation of human mGlu4 receptor assessed as potentiation of glutamate-induced calcium mobiliztion by cell based assay relative to PHCCC
[8] = target: T2, Metabotropic glutamate receptor 1 (Homo sapiens, UniProt Q13255); experiment: Agonist activity at human mGlu1 receptor in HEK293 cells assessed as calcium mobilization at 10 uM by Fluo-4AM dye based fluorescence analysis; format: functional, cell-based
Target sequence in this assay (Q13255 19-1194 limits assumed): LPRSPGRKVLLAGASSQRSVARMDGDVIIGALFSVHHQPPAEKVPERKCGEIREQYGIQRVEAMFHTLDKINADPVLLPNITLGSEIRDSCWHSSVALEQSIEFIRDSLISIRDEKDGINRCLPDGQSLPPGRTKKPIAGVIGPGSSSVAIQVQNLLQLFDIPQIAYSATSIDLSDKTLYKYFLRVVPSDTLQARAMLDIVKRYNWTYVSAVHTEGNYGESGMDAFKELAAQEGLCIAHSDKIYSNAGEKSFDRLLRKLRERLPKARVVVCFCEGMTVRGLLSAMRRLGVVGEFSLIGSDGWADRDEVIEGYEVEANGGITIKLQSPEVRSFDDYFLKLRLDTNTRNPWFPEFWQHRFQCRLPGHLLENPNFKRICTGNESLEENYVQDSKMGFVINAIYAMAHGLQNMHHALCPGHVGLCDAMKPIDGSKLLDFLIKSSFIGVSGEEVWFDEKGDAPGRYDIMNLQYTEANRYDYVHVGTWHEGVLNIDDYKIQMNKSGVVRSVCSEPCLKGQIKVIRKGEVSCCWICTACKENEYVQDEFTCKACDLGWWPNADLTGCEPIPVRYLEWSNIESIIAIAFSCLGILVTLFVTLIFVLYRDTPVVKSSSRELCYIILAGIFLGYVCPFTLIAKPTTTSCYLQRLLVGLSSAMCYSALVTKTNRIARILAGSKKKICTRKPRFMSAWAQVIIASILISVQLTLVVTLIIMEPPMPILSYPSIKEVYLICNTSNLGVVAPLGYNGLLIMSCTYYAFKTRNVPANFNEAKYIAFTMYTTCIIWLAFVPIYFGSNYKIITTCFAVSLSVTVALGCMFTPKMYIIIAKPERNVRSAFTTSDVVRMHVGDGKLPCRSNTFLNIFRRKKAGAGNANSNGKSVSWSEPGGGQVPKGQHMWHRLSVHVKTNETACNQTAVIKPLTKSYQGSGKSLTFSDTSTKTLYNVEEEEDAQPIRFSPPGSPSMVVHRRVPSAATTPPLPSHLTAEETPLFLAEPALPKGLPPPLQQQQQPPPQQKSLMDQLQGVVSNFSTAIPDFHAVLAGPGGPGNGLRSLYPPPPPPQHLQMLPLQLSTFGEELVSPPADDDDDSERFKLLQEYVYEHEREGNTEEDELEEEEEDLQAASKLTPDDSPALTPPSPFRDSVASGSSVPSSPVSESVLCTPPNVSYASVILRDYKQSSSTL

Plasma [9] = experiment: Drug metabolism in rat plasma assessed as 4-chloro-2-(2-chloro-4-(3-methylfuran-2-carboxamido)phenylcarbamoyl)benzoic acid level at 10 uM after 4 hrs by mass spectrometry; format: ADME, cell-free
Cytochrome P450 2C9 = Cytochrome P450 2C9 (Homo sapiens, UniProt P11712); experiment: Inhibition of CYP2C9 in human liver microsomes by LC-MS/MS analysis; format: ADME
[10] = Mean residence time in Sprague-Dawley rat at 0.2 mg/kg, iv by LC-MS/MS analysis; conditions: in vivo
[11] = target: Metabotropic glutamate receptor 2 (Homo sapiens) (UniProt Q14416); experiment: Positive allosteric modulation of mGlu2 receptor (unknown origin) assessed as potentiation of glutamate-induced response by cell-based assay
How it was run: (§2)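 Selectivity counterscreen at the other mGlu subtypes using the standard fold-shift paradigm. Compound was tested at 10 μM against the glutamate concentration-response curve, and the shift of that curve was read.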

[12] = target: Metabotropic glutamate receptor 6 (Homo sapiens) (UniProt O15303); experiment: Positive allosteric modulation of mGlu6 receptor (unknown origin) assessed as potentiation of glutamate-induced response by cell-based assay
How it was run: as §2

[13] = target: T2, Metabotropic glutamate receptor 1; experiment: Positive allosteric modulation of human mGlu1 receptor in HEK293 cells assessed as potentiation of glutamate-induced calcium mobiliztion at 10 uM by Fluo-4AM dye based fluorescence analysis; format: functional, cell-based
Target sequence in this assay (Q13255 19-1194 limits assumed): as above

Mus musculus [14] = experiment: Toxicity in C57BL/6 mouse assessed as seizure activity at 100 mg/kg, ip administered as single dose measured for 3 hrs; format: organism-based; conditions: in vivo
How it was run: as §1

[15] = target: Metabotropic glutamate receptor 1 (Rattus norvegicus, UniProt P23385); experiment: Positive allosteric modulation of rat mGlu1 receptor assessed as potentiation of glutamate-induced calcium mobiliztion by cell based assay; format: functional
How it was run: (§3)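 Rat mGlu1 WT calcium mobilization concentration-response curves. EC50 and % Glu Max were derived from the curves.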

Cytochrome P450 1A2 = target: T3, Cytochrome P450 1A2 (Homo sapiens, UniProt P05177); experiment: Inhibition of CYP1A2 in human liver microsomes by LC-MS/MS analysis; format: ADME
T3 sequence (P05177 whole entry): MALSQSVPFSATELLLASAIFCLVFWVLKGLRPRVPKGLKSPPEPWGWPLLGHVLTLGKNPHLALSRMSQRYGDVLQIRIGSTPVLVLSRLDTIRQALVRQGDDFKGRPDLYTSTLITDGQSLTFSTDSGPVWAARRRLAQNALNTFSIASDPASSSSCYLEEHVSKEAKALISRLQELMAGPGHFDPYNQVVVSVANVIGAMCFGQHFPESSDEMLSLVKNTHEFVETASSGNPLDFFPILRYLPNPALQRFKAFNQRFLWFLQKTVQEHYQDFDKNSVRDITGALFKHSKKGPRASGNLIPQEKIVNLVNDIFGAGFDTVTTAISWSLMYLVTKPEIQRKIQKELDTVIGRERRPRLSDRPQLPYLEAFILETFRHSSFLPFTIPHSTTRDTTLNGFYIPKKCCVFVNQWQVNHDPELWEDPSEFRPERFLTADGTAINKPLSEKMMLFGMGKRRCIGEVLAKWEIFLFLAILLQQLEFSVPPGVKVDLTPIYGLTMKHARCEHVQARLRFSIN

[16] = target: T1, Metabotropic glutamate receptor 4; experiment: Positive allosteric modulation of human mGlu4 receptor assessed as potentiation of glutamate-induced calcium mobiliztion by cell based assay; format: functional
Rattus norvegicus = experiment: Volume of distribution at steady state in Sprague-Dawley rat at 0.2 mg/kg, iv by LC-MS/MS analysis; conditions: in vivo
Plasma [17] = experiment: Drug metabolism in rat plasma assessed as 5-chloro-2-(2-chloro-4-(3-methylfuran-2-carboxamido)phenylcarbamoyl)benzoic acid level at 10 uM after 4 hrs by mass spectrometry; format: ADME, cell-free
Plasma [18] = experiment: Drug metabolism in human plasma assessed as 5-chloro-2-(2-chloro-4-(3-methylfuran-2-carboxamido)phenylcarbamoyl)benzoic acid level at 10 uM after 4 hrs by mass spectrometry; format: ADME, cell-free
[19] = target: Metabotropic glutamate receptor 1 (Rattus norvegicus) (UniProt P23385); experiment: Positive allosteric modulation of rat mGlu1 receptor assessed as potentiation of glutamate-induced calcium mobiliztion by cell based assay relative to glutamate; format: functional
How it was run: as §3

[20] = Plasma concentration in Sprague-Dawley rat at 0.2 mg/kg, iv after 0.25 hrs by LC-MS/MS analysis
[21] = target: Metabotropic glutamate receptor 3 (Homo sapiens) (UniProt Q14832); experiment: Positive allosteric modulation of mGlu3 receptor (unknown origin) assessed as potentiation of glutamate-induced response by cell-based assay
How it was run: as §2

Cytochrome P450 3A4 = Cytochrome P450 3A4 (Homo sapiens, UniProt P08684); experiment: Inhibition of CYP3A4 in human liver microsomes by LC-MS/MS analysis; format: ADME
Brain = experiment: Drug concentration in C57BL/6 mouse brain at 100 mg/kg, ip administered as single dose; format: ADME, organism-based; conditions: in vivo, read-out: Drug uptake
[22] = target: Metabotropic glutamate receptor 8 (Homo sapiens) (UniProt O00222); experiment: Positive allosteric modulation of mGlu8 receptor (unknown origin) assessed as potentiation of glutamate-induced response by cell-based assay
How it was run: as §2

Cytochrome P450 2D6 = Cytochrome P450 2D6 (Homo sapiens, UniProt P10635); experiment: Inhibition of CYP2D6 in human liver microsomes by LC-MS/MS analysis; format: ADME
Plasma [23] = experiment: Drug metabolism in rat plasma assessed as N-(4-amino-3-chlorophenyl)-3-methylfuran-2-carboxamide level at 10 uM after 4 hrs by mass spectrometry; format: ADME, cell-free
[24] = Intrinsic clearance in human liver microsomes at 1 uM by LC-MS/MS analysis; format: ADME; conditions: read-out: CLH
[25] = Ratio of drug level in brain to plasma of Sprague-Dawley rat at 0.2 mg/kg, iv after 0.25 hrs by LC-MS/MS analysis; conditions: read-out: BPR
[26] = target: Metabotropic glutamate receptor 5 (Homo sapiens) (UniProt P41594); experiment: Positive allosteric modulation of mGlu5 receptor (unknown origin) assessed as potentiation of glutamate-induced response by cell-based assay
How it was run: as §2

[27] = target: T2, Metabotropic glutamate receptor 1; experiment: Positive allosteric modulation of human mGlu1 receptor in HEK293 cells assessed as potentiation of glutamate-induced calcium mobiliztion by Fluo-4AM dye based fluorescence analysis relative to glutamate; format: functional, cell-based
Target sequence in this assay (Q13255 19-1194 limits assumed): as the sequence (Q13255 19-1194 limits assumed) above

[28] = target: Metabotropic glutamate receptor 7 (Homo sapiens) (UniProt Q14831); experiment: Positive allosteric modulation of mGlu7 receptor (unknown origin) assessed as potentiation of glutamate-induced response by cell-based assay
How it was run: as §2

Plasma [29] = experiment: Drug metabolism in human plasma assessed as N-(4-amino-3-chlorophenyl)-3-methylfuran-2-carboxamide level at 10 uM after 4 hrs by mass spectrometry; format: ADME, cell-free
[30] = Plasma clearance in Sprague-Dawley rat at 0.2 mg/kg, iv by LC-MS/MS analysis
Plasma [31] = experiment: Metabolic stability in human plasma; format: ADME, cell-free
How it was run: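 Compound incubated at 10 μM in rat or human plasma at 37 °C. Samples taken at 0 and 4 h were analysed by mass spectrometry for parent and metabolites.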

[32] = target: T2, Metabotropic glutamate receptor 1; experiment: Positive allosteric modulation of human mGlu1 receptor in HEK293 cells assessed as potentiation of glutamate-induced calcium mobiliztion by Fluo-4AM dye based fluorescence analysis; format: functional, cell-based; conditions: read-out: EC50
Target sequence in this assay (Q13255 whole entry): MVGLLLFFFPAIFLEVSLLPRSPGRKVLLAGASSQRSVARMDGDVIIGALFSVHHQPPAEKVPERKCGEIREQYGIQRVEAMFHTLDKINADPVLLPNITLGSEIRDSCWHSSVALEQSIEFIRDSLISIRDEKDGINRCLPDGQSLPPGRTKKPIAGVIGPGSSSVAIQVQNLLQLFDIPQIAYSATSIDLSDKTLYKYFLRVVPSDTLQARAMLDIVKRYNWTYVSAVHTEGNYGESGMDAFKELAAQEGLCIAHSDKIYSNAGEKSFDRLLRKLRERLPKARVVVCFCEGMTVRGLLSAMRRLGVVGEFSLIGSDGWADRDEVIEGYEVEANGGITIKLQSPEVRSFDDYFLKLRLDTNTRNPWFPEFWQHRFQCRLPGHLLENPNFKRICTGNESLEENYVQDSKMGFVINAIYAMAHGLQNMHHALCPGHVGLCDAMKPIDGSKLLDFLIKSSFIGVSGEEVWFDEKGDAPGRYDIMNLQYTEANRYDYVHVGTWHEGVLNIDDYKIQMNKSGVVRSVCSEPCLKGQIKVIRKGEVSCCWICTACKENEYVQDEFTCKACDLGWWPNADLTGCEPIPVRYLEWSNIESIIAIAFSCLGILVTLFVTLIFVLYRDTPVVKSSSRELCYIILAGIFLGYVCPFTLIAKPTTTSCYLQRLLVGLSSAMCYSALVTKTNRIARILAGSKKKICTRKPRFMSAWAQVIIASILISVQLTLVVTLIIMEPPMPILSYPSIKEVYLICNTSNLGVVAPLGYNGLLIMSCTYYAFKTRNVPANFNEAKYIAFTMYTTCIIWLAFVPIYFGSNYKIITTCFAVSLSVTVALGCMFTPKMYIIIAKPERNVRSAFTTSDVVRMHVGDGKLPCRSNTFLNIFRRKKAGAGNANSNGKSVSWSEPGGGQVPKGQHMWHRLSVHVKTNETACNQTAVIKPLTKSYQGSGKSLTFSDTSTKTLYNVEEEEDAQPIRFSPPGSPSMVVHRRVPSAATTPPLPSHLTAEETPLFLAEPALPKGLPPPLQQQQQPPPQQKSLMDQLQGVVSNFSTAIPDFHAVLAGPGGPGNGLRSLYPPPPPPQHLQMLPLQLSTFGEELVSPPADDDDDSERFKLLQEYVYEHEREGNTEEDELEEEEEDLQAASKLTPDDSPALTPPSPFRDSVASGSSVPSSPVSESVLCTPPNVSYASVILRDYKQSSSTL

Hippocampus = experiment: Toxic epileptiform activity in C57BL/6 mouse CA3 region of hippocampus assessed as frequency of spike activity at 50 uM by electrophysiolgy method (reference value: 0.94 +/- 0.06 Hz); format: toxicity, tissue-based
How it was run: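 Mouse hippocampal slices with extracellular recording from the CA3 pyramidal cell body layer. Compound (10 μM) or DHPG (50 μM) was bath-applied, and the frequency of spontaneous spikes was compared with baseline. n = 6 per agent, paired t test.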

[33] = target: T2, Metabotropic glutamate receptor 1; experiment: Negative allosteric modulation of human mGlu1 receptor in HEK293 cells assessed as potentiation of glutamate-induced calcium mobiliztion by Fluo-4AM dye based fluorescence analysis; format: functional, cell-based
Target sequence in this assay (Q13255 whole entry): as above

T1 sequence (Q14833 whole entry): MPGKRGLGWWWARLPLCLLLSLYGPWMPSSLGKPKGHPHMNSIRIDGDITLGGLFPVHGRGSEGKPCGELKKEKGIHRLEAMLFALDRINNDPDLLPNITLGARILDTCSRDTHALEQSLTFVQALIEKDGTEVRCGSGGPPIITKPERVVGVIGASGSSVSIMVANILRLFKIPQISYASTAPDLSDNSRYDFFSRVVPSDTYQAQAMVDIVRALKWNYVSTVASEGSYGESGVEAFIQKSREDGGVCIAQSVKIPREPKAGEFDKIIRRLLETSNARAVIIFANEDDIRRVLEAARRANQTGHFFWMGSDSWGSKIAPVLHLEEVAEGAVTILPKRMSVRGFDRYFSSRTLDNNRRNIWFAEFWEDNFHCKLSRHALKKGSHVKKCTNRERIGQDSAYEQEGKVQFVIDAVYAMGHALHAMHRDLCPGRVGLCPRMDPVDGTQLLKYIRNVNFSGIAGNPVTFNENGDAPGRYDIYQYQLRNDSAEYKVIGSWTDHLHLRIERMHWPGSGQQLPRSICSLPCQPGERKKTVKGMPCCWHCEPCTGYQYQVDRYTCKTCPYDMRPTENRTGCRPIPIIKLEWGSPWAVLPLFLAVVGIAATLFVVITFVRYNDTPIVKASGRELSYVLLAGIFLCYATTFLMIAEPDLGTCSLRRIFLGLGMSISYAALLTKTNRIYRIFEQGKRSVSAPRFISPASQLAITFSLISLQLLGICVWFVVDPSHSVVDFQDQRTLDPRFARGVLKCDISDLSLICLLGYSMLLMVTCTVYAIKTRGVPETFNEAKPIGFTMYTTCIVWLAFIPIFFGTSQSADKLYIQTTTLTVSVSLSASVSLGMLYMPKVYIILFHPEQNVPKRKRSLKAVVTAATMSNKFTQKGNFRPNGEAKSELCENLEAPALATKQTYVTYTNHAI
Chain of Metabotropic glutamate receptor 1 (Rattus norvegicus, UniProt P23385) (P23385 whole entry): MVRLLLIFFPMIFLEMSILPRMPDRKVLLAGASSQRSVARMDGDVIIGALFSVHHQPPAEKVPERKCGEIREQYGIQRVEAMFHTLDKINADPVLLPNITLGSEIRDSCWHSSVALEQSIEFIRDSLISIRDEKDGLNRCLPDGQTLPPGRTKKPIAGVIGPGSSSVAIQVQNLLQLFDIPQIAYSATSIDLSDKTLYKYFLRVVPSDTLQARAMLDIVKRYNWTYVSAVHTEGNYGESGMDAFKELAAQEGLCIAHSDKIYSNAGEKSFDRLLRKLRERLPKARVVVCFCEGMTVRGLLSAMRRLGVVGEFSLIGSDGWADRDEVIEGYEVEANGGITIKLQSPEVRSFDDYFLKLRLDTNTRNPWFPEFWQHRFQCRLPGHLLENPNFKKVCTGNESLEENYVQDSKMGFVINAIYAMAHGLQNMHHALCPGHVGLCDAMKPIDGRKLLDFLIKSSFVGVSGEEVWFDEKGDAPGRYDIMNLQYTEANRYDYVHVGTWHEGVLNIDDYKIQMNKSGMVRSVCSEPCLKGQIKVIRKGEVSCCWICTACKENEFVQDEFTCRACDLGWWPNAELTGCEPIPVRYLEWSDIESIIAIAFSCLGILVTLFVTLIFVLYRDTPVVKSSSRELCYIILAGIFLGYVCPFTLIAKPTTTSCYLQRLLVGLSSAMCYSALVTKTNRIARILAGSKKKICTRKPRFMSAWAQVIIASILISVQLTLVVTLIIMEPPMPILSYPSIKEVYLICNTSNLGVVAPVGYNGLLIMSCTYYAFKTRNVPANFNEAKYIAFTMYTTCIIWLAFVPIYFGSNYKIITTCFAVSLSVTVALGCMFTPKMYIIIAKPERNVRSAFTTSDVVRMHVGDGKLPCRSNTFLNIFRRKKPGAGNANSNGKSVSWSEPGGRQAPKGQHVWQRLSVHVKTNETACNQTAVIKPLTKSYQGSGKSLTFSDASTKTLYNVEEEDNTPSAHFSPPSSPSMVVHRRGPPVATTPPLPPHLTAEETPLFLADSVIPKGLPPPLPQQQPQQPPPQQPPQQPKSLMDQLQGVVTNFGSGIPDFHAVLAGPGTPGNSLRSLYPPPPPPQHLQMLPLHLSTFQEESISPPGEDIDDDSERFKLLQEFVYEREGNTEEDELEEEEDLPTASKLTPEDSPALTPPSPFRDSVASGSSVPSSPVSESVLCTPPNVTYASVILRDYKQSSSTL
Chain of Cytochrome P450 2D6 (P10635 whole entry): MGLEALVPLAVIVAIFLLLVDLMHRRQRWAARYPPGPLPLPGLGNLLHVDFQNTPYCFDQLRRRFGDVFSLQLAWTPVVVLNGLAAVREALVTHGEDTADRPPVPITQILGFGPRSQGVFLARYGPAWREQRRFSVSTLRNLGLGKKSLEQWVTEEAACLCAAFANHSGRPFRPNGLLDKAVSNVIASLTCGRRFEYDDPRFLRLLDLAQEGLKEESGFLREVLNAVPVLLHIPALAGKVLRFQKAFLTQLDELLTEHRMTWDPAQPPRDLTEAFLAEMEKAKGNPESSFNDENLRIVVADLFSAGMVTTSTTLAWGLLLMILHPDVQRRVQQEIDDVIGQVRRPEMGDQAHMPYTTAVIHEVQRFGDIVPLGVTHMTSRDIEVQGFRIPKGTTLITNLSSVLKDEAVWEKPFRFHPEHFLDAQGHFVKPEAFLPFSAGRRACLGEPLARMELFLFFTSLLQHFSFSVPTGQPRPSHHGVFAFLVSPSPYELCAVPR

Compound: C[C@@H](NC(=O)c1ccc(C#Cc2cccc(F)c2)cn1)C(C)(C)O
- Activity (Mus musculus [1]): Toxic
- Activity (Mus musculus [2]): Toxic

Compound: Cc1ccoc1C(=O)Nc1ccc(N2C(=O)c3ccc(Cl)cc3C2=O)c(Cl)c1
- Drug metabolism (Plasma [3]): metabolite_detected
- Stability (Plasma [4]): Unstable
- concentration at 0.25 h [5]: 108 ng/mL
- half-life [6]: 1.52 h
- %max [7]: 89%
- Activity [8]: < 20%
- Drug metabolism (Plasma [9]): metabolite_detected
- IC50 (Cytochrome P450 2C9): > 30000 nM
- MRT [10]: 0.892 h
- fold change (FC) [11]: 2
- fold change (FC) [12]: 2
- fold change (FC) [13]: 8.3
- Activity (Mus musculus [14]): Non-toxic
- EC50 [15]: 113 nM
- IC50 (Cytochrome P450 1A2): > 30000 nM
- EC50 ([16]; read-out: EC50): 2250 nM
- EC50 ([16]; read-out: pEC50 (converted)): 2290 nM
- Vdss (Rattus norvegicus): 1.76 L/kg
- Drug metabolism (Plasma [17]): metabolite_detected
- Drug metabolism (Plasma [18]): metabolite_detected
- %max [19]: 107%
- concentration at 0.25 h [20]: 173 ng/mL
- fold change (FC) [21]: 2
- IC50 (Cytochrome P450 3A4): > 30000 nM
- concentration (Brain): 1400 nM
- fold change (FC) [22]: 2
- IC50 (Cytochrome P450 2D6): > 30000 nM
- Drug metabolism (Plasma [23]): metabolite_detected
- CLint scaled at 1 µM [24]: 2.9 mL/min/kg
- Kp at 0.25 h [25]: 0.63
- fold change (FC) [26]: 2
- %max [27]: 94%
- fold change (FC) [28]: 2
- Drug metabolism (Plasma [29]): metabolite_detected
- clearance [30]: 33 mL/min/kg
- Stability (Plasma [31]): Unstable
- EC50 [32]: 80.9 nM

Compound: N[C@H](C(=O)O)c1cc(O)cc(O)c1
- Activity (Hippocampus): 13.8 Hz

Compound: CC1(C)C2C(=O)N(c3ccc(NC(=O)c4ccccn4)cc3Cl)C(=O)C21 (stereo unspecified)
- IC50 [33]: 140 nM
